The species named for one assay is Bos taurus. Briefly: Ratio of Ki for central benzodiazepine receptor in bovine cortical membrane to Ki for central benzodiazepine receptor in bovine cortical membrane in presence of 50 uM GABA. The format is cell membranes.
Assay [1] can be described thus: Displacement of [3H]flumazenil from central benzodiazepine receptor in bovine cortical membrane after 90 mins by beta liquid scintillation counting. In kind it is cell membranes, Bos taurus. The essentials:
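At least six concentrations spanning 3 log units were tested in 2% DMSO. Ki was obtained by Cheng–Prusoff (Kd 0.85 nM bovine, 0.91 nM human), mean of three determinations.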

The nature of assay [2]: Displacement of [3H]flumazenil from central benzodiazepine receptor in human cortical membrane after 90 mins by beta liquid scintillation counting. The format is cell membranes. On the technique in general: Displacement assays read how much labelled ligand stays bound in the presence of the test substance.
Assay [3] relates to Oocyte. Briefly: Antagonist at human recombinant GABA-A alpha5beta2gamma2L receptor expressed in Xenopus laevis oocytes assessed as blockade of diazepam-induced potentiation of GABA-induced chloride current at 10 uM incubated 60 seconds before addition of GABA measured after 30 seconds at holding potential -70 mV by two-microelectrode voltage clamp technique. In kind it is functional, cell-based. The essentials: (§1)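 Oocytes expressing human α1β2γ2L, α2β1γ2L or α5β2γ2L receptors were clamped at −70 mV. Compound at 10 μM was tested against the enhancement of the GABA EC10 response by 1.0 μM diazepam, with 60 s preapplication and 30 s coapplication. The response was expressed as percent potentiation, from 2–3 oocytes.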

The target of assay [4] is T1, GABA-A receptor; alpha-1/beta-2/gamma-2 (Homo sapiens) (UniProt P14867+P47870+P18507). Briefly: Modulation of human recombinant GABA-A alpha1beta2gamma2L receptor expressed in Xenopus laevis oocytes assessed as effect on GABA-induced chloride current at 1 uM incubated 60 seconds before addition of GABA measured after 30 seconds at holding potential -70 mV by two-microelectrode voltage clamp technique relative to control. The conditions noted are these: Oocyte. The format is cell-based.

For assay [5], the system named is Oocyte. Briefly: Modulation of human recombinant GABA-A alpha5beta2gamma2L receptor expressed in Xenopus laevis oocytes assessed as effect on GABA-induced chloride current at 10 uM incubated 60 seconds before addition of GABA measured after 30 seconds at holding potential -70 mV by two-microelectrode voltage clamp technique relative to control. In kind it is cell-based.

Assay [6] concerns the target T1, GABA-A receptor; alpha-1/beta-2/gamma-2 (Homo sapiens). Briefly: Modulation of human recombinant GABA-A alpha1beta2gamma2L receptor expressed in Xenopus laevis oocytes assessed as effect on GABA-induced chloride current at 0.01 uM incubated 60 seconds before addition of GABA measured after 30 seconds at holding potential -70 mV by two-microelectrode voltage clamp technique relative to control. The format is cell-based. Particulars: Oocyte.

For a further assay, the species on record is Homo sapiens. Briefly: Ratio of Ki for central benzodiazepine receptor in human cortical membrane to Ki for central benzodiazepine receptor in human cortical membrane in presence of 50 uM GABA. The format is cell membranes.
Assay [7] addresses T1, GABA-A receptor; alpha-1/beta-2/gamma-2 (Homo sapiens). Briefly: Modulation of human recombinant GABA-A alpha1beta2gamma2L receptor expressed in Xenopus laevis oocytes assessed as effect on GABA-induced chloride current at 0.1 uM incubated 60 seconds before addition of GABA measured after 30 seconds at holding potential -70 mV by two-microelectrode voltage clamp technique relative to control. In kind it is cell-based. Particulars: Oocyte.

Assay [8] has the same target. Briefly: Modulation of human recombinant GABA-A alpha1beta2gamma2L receptor expressed in Xenopus laevis oocytes assessed as effect on GABA-induced chloride current at 10 uM incubated 60 seconds before addition of GABA measured after 30 seconds at holding potential -70 mV by two-microelectrode voltage clamp technique relative to control. The format is cell-based. Particulars: Oocyte.

Assay [9] has the same target. Briefly: Antagonist at human recombinant GABA-A alpha1beta2gamma2L receptor expressed in Xenopus laevis oocytes assessed as blockade of diazepam-induced potentiation of GABA-induced chloride current at 10 uM incubated 60 seconds before addition of GABA measured after 30 seconds at holding potential -70 mV by two-microelectrode voltage clamp technique. In kind it is functional, cell-based. Particulars: Oocyte. The essentials:
as §1

Assay [10] addresses T2, GABA A receptor alpha-1/beta-1/gamma-2 (Homo sapiens) (UniProt P14867+P18507+P18505). Briefly: Modulation of human recombinant GABA-A alpha1beta1gamma2L receptor expressed in Xenopus laevis oocytes assessed as effect on GABA-induced chloride current at 1 uM incubated 60 seconds before addition of GABA measured after 30 seconds at holding potential -70 mV by two-microelectrode voltage clamp technique relative to control. Particulars: Oocyte. The format is cell-based.

Assay [11] addresses T2, GABA A receptor alpha-1/beta-1/gamma-2 (Homo sapiens). Briefly: Antagonist at human recombinant GABA-A alpha1beta1gamma2L receptor expressed in Xenopus laevis oocytes assessed as blockade of diazepam-induced potentiation of GABA-induced chloride current at 10 uM incubated 60 seconds before addition of GABA measured after 30 seconds at holding potential -70 mV by two-microelectrode voltage clamp technique. In kind it is functional, cell-based. The conditions noted are these: Oocyte.

For assay [12] the target is unchanged. Briefly: Modulation of human recombinant GABA-A alpha1beta1gamma2L receptor expressed in Xenopus laevis oocytes assessed as effect on GABA-induced chloride current at 10 uM incubated 60 seconds before addition of GABA measured after 30 seconds at holding potential -70 mV by two-microelectrode voltage clamp technique relative to control. In kind it is cell-based. Particulars: Oocyte.

The species entered for assay [13] is Rattus norvegicus. Briefly: Antagonist activity at central benzodiazepine receptor in Sprague-Dawley rat cerebrocortical synaptoneurosomes assessed as effect on GABA-induced [36]chloride ion flow after 10 seconds by beta liquid scintillation counting. The format is functional. The essentials:
(§2)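 Cerebral cortex from male Sprague-Dawley rats was homogenised and filtered, and synaptoneurosomes were washed in HEPES pH 7 buffer (145 mM NaCl, 5 mM KCl, 5 mM MgCl2, 1 mM CaCl2, 10 mM glucose). Aliquots of 1.5–2 mg protein were preincubated 10 min at 30 C. Drug was added with 0.2 μCi 36Cl−, uptake was stopped at 10 s, and filter-bound radioactivity was counted by scintillation.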

Assay [14] concerns Oocyte. Briefly: Modulation of human recombinant GABA-A alpha5beta2gamma2L receptor expressed in Xenopus laevis oocytes assessed as effect on GABA-induced chloride current at 1 uM incubated 60 seconds before addition of GABA measured after 30 seconds at holding potential -70 mV by two-microelectrode voltage clamp technique relative to control. In kind it is cell-based.
Assay [15] concerns Mus musculus. Briefly: Anxiolytic effect in mouse assessed as increase in time spent in light compartment at 1 mg/kg, ip by light/dark box test. Also noted: dose 1 mg/kg. The format is functional, organism-based. The essentials: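 Male mice were used. Compound was given orally as a suspension in 1% CMC; diazepam was given ip in saline; volume 10 mL/kg. Each mouse was placed in the lit side of a two-compartment light/dark box and observed for 5 min, scoring time in the light and transfers. Groups were compared by ANOVA with Fisher PLSD.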

Assay [16] has as its system Mus musculus. Briefly: Myorelaxant activity in mouse assessed as motor coordination measuring number of falls at 1 mg/kg, ip measured for 30 seconds after 45 mins of compound administration by rotarod test. The format is functional, organism-based. On the set-up: dose 1 mg/kg.
For assay [17], the species on record is Rattus norvegicus. Briefly: Agonist activity at central benzodiazepine receptor in Sprague-Dawley rat cerebrocortical synaptoneurosomes assessed as increase in GABA-induced [36]chloride ion flow after 10 seconds by beta liquid scintillation counting. In kind it is functional. The essentials:
as §2

The structures appear in SMILES notation. The source made the active and inactive calls. The calls are words filed in the database; no cut-off is given here. Bounds are passed on as bounds.

In general, Ki refers to the dissociation constant of the complex between target and ligand, obtained from inhibition or displacement. A lower Ki goes with a stronger hold on the target. Consider `CCOC(=O)c1ncn2c1CN=C(c1ccc(OC)cc1)c1ccccc1-2`, for which, in the assay filed under Bos taurus, the Ratio Ki is 0.78. Further, the values for the Ki in assay [1] and in assay [2] were 0.11 µM and 0.12 µM, respectively.
Consider `O=C1OCCC2N=C(c3ccccc3)c3ccccc3-n3cnc1c32` (stereo unspecified), for which the Ratio Ki in the assay filed under Bos taurus came to 0.95. This compound displayed a Ki in assay [1] of 0.283 µM.
As for `CCOC(=O)c1ncn2c1CN=C(c1ccc(Cl)cc1)c1ccccc1-2`, the outcome (in the assay with Oocyte [3]; in assay [9]; in assay [11]; in the assay filed under Rattus norvegicus [13]) was Active. Also, the Activity in assay [4] is 3.6%; in the assay on Oocyte [5], 0%; in [6] it was 13%; in [7], 1%; in assay [8] it was 6.3%; in [10] it was -7%. For the same compound, the figures for the Activity (in assay [12]; with Oocyte [14]) were -18% and -0.5%, respectively. Also, the Ratio Ki is 0.87 in the assay listed under Homo sapiens and 0.84 in the assay filed under Bos taurus. The Ki is 0.0127 µM in [1] and 0.0225 µM in assay [2].
As to `CCOC(=O)c1ncn2c1CN=C(c1cccc([N+](=O)[O-])c1)c1cc(F)ccc1-2`, the outcome (in the assay on Oocyte [3]; in assay [9]; in [11]) was Active. Moreover, the Activity in [4] is 14%; with Oocyte [5], -2.5%; in [8] it was -24%; in assay [10], 10%; in assay [12] it was -3.3%; with Oocyte [14] it was 27%.
In the case of `CCOC(=O)c1ncn2c1CN=C(c1cccc([N+](=O)[O-])c1)c1cc(Cl)ccc1-2`, the Ratio Ki in the assay listed under Homo sapiens amounted to 0.98; in the assay filed under Bos taurus it was 0.99. For the same compound, the Ki in assay [1] was 0.0017 µM; in assay [2] it was 0.0023 µM. The outcome in the assay filed under Rattus norvegicus [13] was Active.
As to `Clc1ccc(C2=NCc3c(-c4nnn[nH]4)ncn3-c3ccc(Cl)cc32)cc1`, the Ki in assay [1] is greater than 10 µM.
Still for that read-out and setting: under `NC(=O)c1ncn2c1CN=C(c1ccc(Cl)cc1)c1cc(Cl)ccc1-2` stands greater than 10 µM.
`CN1C(=O)CN=C(c2ccccc2)c2cc(Cl)ccc21`: the outcome with Mus musculus [15] and in the assay with Mus musculus [16] was Active.
`CCOC(=O)c1ncn2c1CN(C)C(=O)c1cc(F)ccc1-2` [FLUMAZENIL] registered an inhibition constant (Ki) in [1] of 0.0019 µM. In addition, in the assay listed under Rattus norvegicus [13], the result was Active.
As to `CCOC(=O)c1ncn2c1CN=C(c1ccc(F)cc1)c1cc(Cl)ccc1-2`, the Ratio Ki in the assay filed under Bos taurus was found to be 1.25. Besides, the values for the Ki in [1] and in assay [2] were 0.188 µM and 0.212 µM, respectively.
In the case of `CN(C)C(=O)c1ncn2c1CN=C(c1ccc(Cl)cc1)c1cc(Cl)ccc1-2`, the Ki in assay [1] is greater than 10 µM.
Consider `CCOC(=O)c1ncn2c1CN=C(c1ccc(C)cc1)c1cc(Cl)ccc1-2`, for which the Ratio Ki in the assay filed under Bos taurus was 1.05. For the same compound, the Ki came out at 0.199 µM in [1] and 0.178 µM in [2].
The corresponding values for `CCOC(=O)c1ncn2c1CN=C(c1cccc3ccccc13)c1cc(Cl)ccc1-2` are 1.3, 0.186 µM and 0.216 µM.
With `CN1C(=O)CN=C(c2ccccc2F)c2cc([N+](=O)[O-])ccc21` [FLUNITRAZEPAM], the Ratio Ki in the assay listed under Homo sapiens worked out at 1.6; in the assay filed under Bos taurus, 1.68. Also, in the assay listed under Rattus norvegicus [17], the result was Active. For the same compound, the inhibitory constant (Ki) in [1] amounted to 0.00517 µM; in assay [2], 0.0065 µM.
Consider `CCOC(=O)c1ncn2c1CN=C(c1ccc(Cl)cc1)c1cc(Cl)ccc1-2`, for which the Ratio Ki in the assay filed under Bos taurus is 1.3. Also, the Ki in assay [1] was 0.236 µM; in assay [2] it was 0.21 µM.
The matching figures for `CCOC(=O)c1ncn2c1C(C)N=C(c1ccc(F)cc1)c1cc(F)ccc1-2` (stereo unspecified): 1.19, 0.51 µM and 0.55 µM.
In turn, `N#Cc1ncn2c1CN=C(c1ccc(Cl)cc1)c1cc(Cl)ccc1-2` came in with a Ki in [1] of 1.65 µM.
As to `CCOC(=O)c1ncn2c1CN=C(c1ccc(F)cc1)c1ccccc1-2`, the Ratio Ki in the assay filed under Homo sapiens came to 0.96; in the assay listed under Bos taurus it was 0.77. Besides, the inhibitory constant (Ki) in [1] amounted to 0.0115 µM; in assay [2], 0.0208 µM. Also, in the assay filed under Rattus norvegicus [13], the outcome was Active.
With `CC(C)(C)OC(=O)c1ncn2c1CN=C(c1ccc(Cl)cc1)c1cc(Cl)ccc1-2`, in [1], the affinity corresponds to a Ki of 1.3 µM.
On to `CCOC(=O)c1ncn2c1C(C)N=C(c1ccccc1)c1ccccc1-2` (stereo unspecified), for which, in the assay listed under Bos taurus, the Ratio Ki amounted to 1.3. Also, the Ki in [1] was found to be 0.453 µM; in assay [2], 0.75 µM.
For the compound `CCOC(=O)c1ncn2c1CN=C(c1ccc(OC)cc1)c1cc(Cl)ccc1-2`, the Ki amounted to 0.21 µM in assay [1] and 0.227 µM in assay [2].
`CCOC(=O)c1ncn2c1CN=C(c1ccc(Cl)cc1)c1ccc3ccccc3c1-2` registered a Ki in assay [1] greater than 10 µM.
In turn, `CNC(=O)c1ncn2c1CN=C(c1ccc(Cl)cc1)c1cc(Cl)ccc1-2` yielded a Ki in [1] greater than 10 µM.
